As usually defined, the inhibition is the relative decrease from the control value, in per cent.

Our source for the inhibition, Emax and Kb values is ChEMBL document CHEMBL4715743, “Synthesis and biological evaluation of indole-2-carboxamides bearing photoactivatable functionalities as novel allosteric modulators for the cannabinoid CB1 receptor” (Eur J Med Chem, 2016).

Experiment [1] has as its target Cannabinoid receptor 1 (Homo sapiens) (UniProt P21554). In words: Negative allosteric modulator activity at CB1 receptor (unknown origin) expressed in HEK293 cell membrane assessed as reduction in CP55,940-induced [35S]GTPgammaS binding incubated for 60 mins by liquid scintillation counting analysis. The format is functional, cell membranes. The settings on record: filed as negative allosteric modulator, dose 3.2-10 µM. In general terms: Binding of GTPγS marks nucleotide exchange on a G protein.

The target is the same in experiment [2]. Nature of the experiment: Negative allosteric modulator activity at CB1 receptor (unknown origin) expressed in HEK293 cell membrane assessed as reduction in CP55,940-induced [35S]GTPgammaS binding by measuring Emax of CP55,940 at 3.2 uM incubated for 60 mins by liquid scintillation counting analysis (reference value: 68.9 +/-1.7 fmol/mg). The format is functional, cell membranes. The note with it: filed as negative allosteric modulator.

For experiment [3] the target is unchanged. Nature of the experiment: Negative allosteric modulator activity at CB1 receptor (unknown origin) expressed in HEK293 cell membrane assessed as reduction in CP55,940-induced [35S]GTPgammaS binding at 10 uM incubated for 60 mins by liquid scintillation counting analysis. The note with it: filed as negative allosteric modulator. In kind it is functional, cell membranes.

The target is the same in experiment [4]. Nature of the experiment: Negative allosteric modulator activity at CB1 receptor (unknown origin) expressed in HEK293 cell membrane assessed as equilibrium dissociation constant using [3H]-CP55940 as radiolabelled orthosteric agonist incubated for 60 mins by liquid scintillation counting analysis. In kind it is cell membranes. The settings on record: filed as negative allosteric modulator. An outline of the steps:
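HEK293 cells transiently transfected with CB1 (calcium phosphate), harvested at 24 h; membranes from nitrogen cavitation and 100,000 g pellet, kept in TME buffer (pH 7.4) with 7% sucrose. 4 µg membrane incubated 60 min with [3H]CP55940 at about its Kd in TME plus 0.1% fatty acid-free BSA. Nonspecific binding taken with 1 µM unlabeled CP55,940; filtration on GF/C. At least three experiments, each in duplicate.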

Sequence of Cannabinoid receptor 1 (Homo sapiens) (P21554 whole entry): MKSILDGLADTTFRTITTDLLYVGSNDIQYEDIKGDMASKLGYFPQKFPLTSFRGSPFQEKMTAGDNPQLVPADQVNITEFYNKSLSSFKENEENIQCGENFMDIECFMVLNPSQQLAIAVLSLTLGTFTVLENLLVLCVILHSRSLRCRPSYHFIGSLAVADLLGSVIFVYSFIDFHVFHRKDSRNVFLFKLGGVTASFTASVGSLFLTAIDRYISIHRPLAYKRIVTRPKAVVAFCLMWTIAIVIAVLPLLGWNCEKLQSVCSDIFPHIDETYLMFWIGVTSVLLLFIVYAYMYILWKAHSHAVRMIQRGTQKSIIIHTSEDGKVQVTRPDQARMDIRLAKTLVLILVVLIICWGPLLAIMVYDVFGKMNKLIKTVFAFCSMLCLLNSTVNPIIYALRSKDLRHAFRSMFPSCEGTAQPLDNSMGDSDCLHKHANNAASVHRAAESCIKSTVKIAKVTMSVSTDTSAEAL

`CN(C)c1ccc(CCNC(=O)c2[nH]c3ccc(Cl)cc3c2CN=[N+]=[N-])cc1`: the values for the inhibition entry in experiment [1] and in experiment [3] were “Dose-dependent effect” and 100%, respectively. Besides, the Emax in experiment [2] was 31.1 fmol/mg. For the same compound, the Kb in experiment [4] was determined as 200 nM.
On to `[N-]=[N+]=NCc1c(C(=O)NCCc2ccc(N3CCCCC3)cc2)[nH]c2ccc(Cl)cc12`, for which the Kb in experiment [4] was 784 nM.
On to `[N-]=[N+]=NCc1c(C(=O)NCCc2ccc(C(=O)c3ccccc3)cc2)[nH]c2ccc(Cl)cc12`, for which the Kb in experiment [4] was determined as 6310 nM.
For the compound `CCc1c(C(=O)NCCc2ccc(C(=O)c3ccccc3)cc2)[nH]c2ccc(Cl)cc12`, the inhibition entry in experiment [1] is “Dose-dependent effect”; in experiment [3], 100%. In experiment [2], the Emax was 41.3 fmol/mg. In addition, the Kb in experiment [4] turned out to be 254 nM.
Take `CCCCCCc1c(C(=O)NCCc2ccc(C3(C(F)(F)F)N=N3)cc2)[nH]c2ccc(Cl)cc12`: the Kb in experiment [4] is 3280 nM.
Take `CCCCCCc1c(C(=O)NCCc2ccc(N=[N+]=[N-])cc2)[nH]c2ccc(Cl)cc12`: the inhibition entry in experiment [1] was “Dose-dependent effect”; in experiment [3], 100%. Further, the Emax in experiment [2] amounted to 34.1 fmol/mg. Further, the Kb in experiment [4] stood at 314 nM.
In the same order, the values of `CCCCCc1c(C(=O)NCCc2ccc(C(=O)c3ccccc3)cc2)[nH]c2ccc(Cl)cc12` are “Dose-dependent effect”, 100%, 27 fmol/mg and 559 nM.
